Assay results from ChEMBL document CHEMBL1141882, “Synthesis and biological testing of purine derivatives as potential ATP-competitive kinase inhibitors” (J Med Chem, 2005).

Columns and labels:
[1] = biological target: Dual specificity mitogen-activated protein kinase kinase 1 (Homo sapiens) (UniProt Q02750); assay: Inhibition of human Mitogen activated protein kinase kinase 1 (MEK1) at 30 uM
Method in brief: (§1)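 Kinase activity assayed with ATP at 100 µM, deliberately higher than usual assay ATP levels because the inhibitors are assumed ATP-competitive. Results are reported as percent inhibition of each kinase.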

[2] = biological target: Mitogen-activated protein kinase 9 (Homo sapiens) (UniProt P45984); assay: Inhibition of human c-Jun N-terminal kinase-2 alpha-2 at 30 uM; method in brief: as §1
Mitogen-activated protein kinase 9 (Homo sapiens), sequence (P45984 whole entry, looked up): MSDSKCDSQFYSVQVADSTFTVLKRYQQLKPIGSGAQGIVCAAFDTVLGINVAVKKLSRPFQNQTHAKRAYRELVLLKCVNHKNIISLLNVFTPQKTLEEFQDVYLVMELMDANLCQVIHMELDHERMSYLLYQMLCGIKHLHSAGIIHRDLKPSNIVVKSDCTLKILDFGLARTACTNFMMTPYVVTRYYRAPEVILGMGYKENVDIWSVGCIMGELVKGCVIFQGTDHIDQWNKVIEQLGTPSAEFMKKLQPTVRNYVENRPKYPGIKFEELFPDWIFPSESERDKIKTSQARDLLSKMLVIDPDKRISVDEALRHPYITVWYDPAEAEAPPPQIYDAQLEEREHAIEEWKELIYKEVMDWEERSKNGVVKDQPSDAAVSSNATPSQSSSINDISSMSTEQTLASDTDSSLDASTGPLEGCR

[3] = biological target: Mitogen-activated protein kinase 1 (Homo sapiens) (UniProt P28482); assay: Inhibition of human Mitogen-activated protein kinase 2 at 30 uM; method in brief: as §1
Mitogen-activated protein kinase 1 (Homo sapiens), sequence (P28482 whole entry): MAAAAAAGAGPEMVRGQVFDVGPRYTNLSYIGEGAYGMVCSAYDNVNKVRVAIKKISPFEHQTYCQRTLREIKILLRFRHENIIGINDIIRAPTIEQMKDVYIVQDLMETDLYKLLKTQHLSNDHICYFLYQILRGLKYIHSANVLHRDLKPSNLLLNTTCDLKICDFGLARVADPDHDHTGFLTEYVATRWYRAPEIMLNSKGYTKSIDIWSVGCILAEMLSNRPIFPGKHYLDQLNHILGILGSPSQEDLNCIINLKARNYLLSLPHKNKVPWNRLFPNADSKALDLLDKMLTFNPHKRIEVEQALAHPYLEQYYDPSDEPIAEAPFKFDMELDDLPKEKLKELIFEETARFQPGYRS

[4] = biological target: RAF proto-oncogene serine/threonine-protein kinase (Homo sapiens) (UniProt P04049); assay: Inhibition of human RAF proto-oncogene serine/threonine-protein kinase at 30 uM; method in brief: as §1
[5] = biological target: Ca2+/calmodulin-dependent protein kinase II (CaM kinase II) (Rattus norvegicus) (UniProt P11275+P08413+P15791+P11730); assay: Inhibition of rat Calcium/calmodulin-dependent protein kinase type II at 30 uM; type: protein assay; method in brief: as §1
[6] = biological target: Mitogen-activated protein kinase 14 (Homo sapiens) (UniProt Q16539); assay: Inhibition of human stress-activated protein kinase-2 alpha (p38 MAP-kinase) at 30 uM; method in brief: as §1
Mitogen-activated protein kinase 14 (Homo sapiens), sequence (Q16539 whole entry): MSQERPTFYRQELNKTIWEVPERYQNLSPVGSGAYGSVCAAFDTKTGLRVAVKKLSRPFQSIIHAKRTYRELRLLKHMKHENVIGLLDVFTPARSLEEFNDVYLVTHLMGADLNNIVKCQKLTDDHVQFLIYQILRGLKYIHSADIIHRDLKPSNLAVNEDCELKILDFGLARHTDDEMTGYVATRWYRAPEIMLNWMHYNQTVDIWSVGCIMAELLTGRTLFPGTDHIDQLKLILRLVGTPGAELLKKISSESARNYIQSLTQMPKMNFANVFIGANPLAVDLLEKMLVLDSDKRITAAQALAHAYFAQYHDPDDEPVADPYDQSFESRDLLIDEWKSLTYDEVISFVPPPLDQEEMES

[7] = biological target: Protein kinase C alpha type (Homo sapiens) (UniProt P17252); assay: Inhibition of human Protein kinase C alpha; parameters: concentration or dose not given beside the values; conditions: concentration not given here
[8] = biological target: Rho-associated protein kinase 2 (Homo sapiens) (UniProt O75116); assay: Inhibition of human Rho-dependent protein kinase-II at 30 uM
Rho-associated protein kinase 2 (Homo sapiens), sequence (O75116 whole entry, looked up): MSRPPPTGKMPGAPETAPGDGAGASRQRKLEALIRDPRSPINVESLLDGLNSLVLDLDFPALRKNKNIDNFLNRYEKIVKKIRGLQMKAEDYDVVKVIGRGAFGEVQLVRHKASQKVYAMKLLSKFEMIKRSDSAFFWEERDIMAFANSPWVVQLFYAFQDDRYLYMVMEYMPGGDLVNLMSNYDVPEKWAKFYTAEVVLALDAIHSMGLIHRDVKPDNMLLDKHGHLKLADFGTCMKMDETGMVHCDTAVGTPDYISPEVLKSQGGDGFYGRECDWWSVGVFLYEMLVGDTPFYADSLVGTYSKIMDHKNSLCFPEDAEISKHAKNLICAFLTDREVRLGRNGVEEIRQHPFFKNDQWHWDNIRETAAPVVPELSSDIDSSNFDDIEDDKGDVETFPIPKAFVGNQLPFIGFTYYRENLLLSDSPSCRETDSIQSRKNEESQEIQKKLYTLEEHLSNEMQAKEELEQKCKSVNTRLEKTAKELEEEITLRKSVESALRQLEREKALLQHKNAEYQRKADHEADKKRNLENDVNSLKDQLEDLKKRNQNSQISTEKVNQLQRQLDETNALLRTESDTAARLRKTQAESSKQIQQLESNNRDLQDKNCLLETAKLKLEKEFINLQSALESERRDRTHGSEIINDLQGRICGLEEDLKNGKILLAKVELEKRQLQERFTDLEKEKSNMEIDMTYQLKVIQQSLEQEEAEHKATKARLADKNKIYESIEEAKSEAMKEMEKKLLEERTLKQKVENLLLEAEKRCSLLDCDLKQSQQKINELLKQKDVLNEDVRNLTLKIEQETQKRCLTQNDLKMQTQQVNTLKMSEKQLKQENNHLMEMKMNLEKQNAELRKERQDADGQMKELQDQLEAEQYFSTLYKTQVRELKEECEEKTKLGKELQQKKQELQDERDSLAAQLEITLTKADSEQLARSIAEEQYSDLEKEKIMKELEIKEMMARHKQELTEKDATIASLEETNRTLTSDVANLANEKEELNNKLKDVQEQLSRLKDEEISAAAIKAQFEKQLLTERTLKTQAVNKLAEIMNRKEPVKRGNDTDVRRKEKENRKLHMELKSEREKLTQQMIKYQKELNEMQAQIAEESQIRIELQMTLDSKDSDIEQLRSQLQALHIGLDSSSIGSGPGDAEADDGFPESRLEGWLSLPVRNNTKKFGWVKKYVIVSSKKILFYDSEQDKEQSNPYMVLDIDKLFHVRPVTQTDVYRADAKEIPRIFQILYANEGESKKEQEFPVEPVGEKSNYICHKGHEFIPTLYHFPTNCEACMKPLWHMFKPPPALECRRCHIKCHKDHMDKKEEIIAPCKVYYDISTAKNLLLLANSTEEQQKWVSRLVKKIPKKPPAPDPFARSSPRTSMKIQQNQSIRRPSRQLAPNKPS

[9] = biological target: cAMP-dependent protein kinase (PKA) (Homo sapiens) (UniProt P22694+P17612+P22612); assay: Inhibition of human cAMP-dependent protein kinase (PKA); type: protein assay; parameters: concentration or dose not given beside the values; conditions: concentration not given here
[10] = biological target: RAC-alpha serine/threonine-protein kinase (Homo sapiens) (UniProt P31749); assay: Inhibition of human Protein kinase B alpha at 30 uM; method in brief: as §1
RAC-alpha serine/threonine-protein kinase (Homo sapiens), sequence (P31749 whole entry): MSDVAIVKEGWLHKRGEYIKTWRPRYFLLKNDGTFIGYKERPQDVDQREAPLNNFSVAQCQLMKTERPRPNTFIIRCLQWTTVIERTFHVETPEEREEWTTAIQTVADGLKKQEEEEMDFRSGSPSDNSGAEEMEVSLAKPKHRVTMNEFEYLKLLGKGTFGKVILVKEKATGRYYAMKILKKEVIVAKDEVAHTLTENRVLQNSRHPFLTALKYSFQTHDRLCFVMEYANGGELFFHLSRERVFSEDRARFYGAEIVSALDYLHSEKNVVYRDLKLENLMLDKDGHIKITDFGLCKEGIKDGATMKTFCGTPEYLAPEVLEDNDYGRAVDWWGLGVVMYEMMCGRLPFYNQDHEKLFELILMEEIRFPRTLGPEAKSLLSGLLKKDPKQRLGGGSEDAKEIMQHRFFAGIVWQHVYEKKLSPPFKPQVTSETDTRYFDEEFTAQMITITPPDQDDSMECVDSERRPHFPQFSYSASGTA

[11] = biological target: Tyrosine-protein kinase Lck (Homo sapiens) (UniProt P06239); assay: Inhibition of human lymphocyte protein tyrosine kinase Lck at 30 uM; method in brief: as §1
Tyrosine-protein kinase Lck (Homo sapiens), sequence (P06239 2-509 limits assumed): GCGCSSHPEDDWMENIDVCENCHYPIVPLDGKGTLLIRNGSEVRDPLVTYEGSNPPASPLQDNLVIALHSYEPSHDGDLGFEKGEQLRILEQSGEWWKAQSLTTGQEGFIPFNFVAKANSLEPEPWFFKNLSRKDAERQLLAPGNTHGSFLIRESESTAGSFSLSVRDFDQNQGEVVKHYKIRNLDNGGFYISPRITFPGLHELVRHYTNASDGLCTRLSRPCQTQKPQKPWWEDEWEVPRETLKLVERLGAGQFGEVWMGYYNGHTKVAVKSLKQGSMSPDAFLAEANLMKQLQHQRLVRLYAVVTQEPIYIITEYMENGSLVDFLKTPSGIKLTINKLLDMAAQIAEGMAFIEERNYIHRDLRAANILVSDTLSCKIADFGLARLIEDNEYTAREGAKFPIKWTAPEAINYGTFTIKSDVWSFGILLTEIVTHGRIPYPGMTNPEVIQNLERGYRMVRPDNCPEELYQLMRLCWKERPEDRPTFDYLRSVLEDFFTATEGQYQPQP

[12] = biological target: Mitogen-activated protein kinase 8 (Homo sapiens) (UniProt P45983); assay: Inhibition of human c-Jun N-terminal kinase-1 alpha-1 at 30 uM; method in brief: as §1
[13] = biological target: Glycogen synthase kinase-3 beta (Homo sapiens) (UniProt P49841); assay: Inhibition of human Glycogen synthase kinase-3 beta at 30 uM; method in brief: as §1
Glycogen synthase kinase-3 beta (Homo sapiens), sequence (P49841 whole entry, looked up): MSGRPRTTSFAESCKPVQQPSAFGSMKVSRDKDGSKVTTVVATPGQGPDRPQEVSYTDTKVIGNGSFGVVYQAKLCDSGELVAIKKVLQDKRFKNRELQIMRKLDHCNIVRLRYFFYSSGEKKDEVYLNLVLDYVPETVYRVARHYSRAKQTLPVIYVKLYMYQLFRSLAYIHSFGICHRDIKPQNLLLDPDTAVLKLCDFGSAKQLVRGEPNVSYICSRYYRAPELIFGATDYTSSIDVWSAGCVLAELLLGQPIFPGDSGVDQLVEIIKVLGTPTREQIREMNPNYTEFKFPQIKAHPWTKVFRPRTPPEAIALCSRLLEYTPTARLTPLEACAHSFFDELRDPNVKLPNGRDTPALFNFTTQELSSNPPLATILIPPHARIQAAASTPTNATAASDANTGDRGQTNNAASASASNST

[14] = biological target: Mitogen-activated protein kinase 10 (Rattus norvegicus) (UniProt P49187); assay: Inhibition of rat c-Jun N-terminal kinase-3 at 30 uM; method in brief: as §1

Dual specificity mitogen-activated protein kinase kinase 1 (Homo sapiens), sequence (Q02750 whole entry): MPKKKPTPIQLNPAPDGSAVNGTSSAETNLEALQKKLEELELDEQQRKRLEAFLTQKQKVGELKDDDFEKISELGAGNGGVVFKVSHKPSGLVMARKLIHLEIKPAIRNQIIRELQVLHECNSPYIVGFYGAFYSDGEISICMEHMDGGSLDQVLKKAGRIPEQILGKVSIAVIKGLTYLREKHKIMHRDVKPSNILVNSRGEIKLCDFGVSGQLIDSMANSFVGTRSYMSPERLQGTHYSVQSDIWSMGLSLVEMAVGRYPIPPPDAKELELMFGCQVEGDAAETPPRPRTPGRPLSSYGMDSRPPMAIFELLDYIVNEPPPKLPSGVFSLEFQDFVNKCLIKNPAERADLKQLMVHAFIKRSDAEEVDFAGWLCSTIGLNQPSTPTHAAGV

SMILES | inhibition [1] | inhibition [2] | inhibition [3] | inhibition [4] | inhibition [5] | inhibition [6] | inhibition [7] | inhibition [8] | inhibition [9] | inhibition [10] | inhibition [11] | inhibition [12] | inhibition [13] | inhibition [14]
Cn1c(-c2ccccc2)nc2c(Sc3ccc(F)cc3)ncnc21 | 7% | 0% | 1% | 14% | 8% | 29% | 17% | 9% | 3% | 29% | 20% | 2% | 22% | 16%
Fc1ccc(Sc2[nH]cnc3nccc2-3)cc1 | 36% | 6% | 2% | 43% | 3% | 79% | 15% | 42% | 0% | 0% | 52% | 2% | 4% | 5%
c1ccc(Sc2ncnc3[nH]cnc23)cc1 | 0% | 0% | 13% | 6% | 0% | 54% | 3% | 33% | 8% | 0% | 5% | 0% | 1% | 0%
Fc1ccc(Sc2ncnc3[nH]cnc23)cc1 | 2% | 1% | 12% | 29% | 0% | 72% | 9% | 37% | 10% | 0% | 13% | 0% | 0% | 8%
Cn1cnc2c(Nc3ccccc3)ncnc21 | 4% | 0% | 42% | 44% | 0% | 0% | 2% | 0% | 0% | 0% | 18% | 0% | 26% | 5%
Fc1ccc(Sc2ncnc3c2ncn3Cc2ccccc2)cc1 | 4% | 0% | 0% | 0% | 0% | 64% | 0% | 5% | 0% | 1% | 16% | 0% | 0% | 0%
Cn1c(C#CCCO)nc2c(Sc3ccccc3)ncnc21 | 0% | 0% | 0% | 0% | 10% | 3% | 18% | 0% | 0% | 33% | 11% | 0% | 0% | 0%
Cn1c(-c2ccc([S+](C)[O-])cc2)nc2c(Sc3ccccc3)ncnc21 (stereo not given) | 3% | 0% | 0% | 0% | 8% | 27% | 8% | 1% | 0% | 4% | 30% | 0% | 4% | 6%
Fc1ccc(Oc2[nH]cnc3ncnc2-3)cc1 | 0% | 0% | 0% | 1% | 0% | 18% | 3% | 9% | 0% | 0% | 0% | 0% | 0% | 0%
Fc1ccc(Cc2[nH]cnc3ncnc2-3)cc1 | 0% | 0% | 0% | 0% | 8% | 1% | 0% | 2% | 0% | 3% | 0% | 0% | 2% | 0%
Cn1cnc2c(SCc3ccccc3)ncnc21 | 6% | 7% | 0% | 12% | 0% | 22% | 13% | 1% | 0% | 4% | 6% | 1% | 10% | 5%
Cn1cnc2c(-c3ccccc3)ncnc21 | 9% | 11% | 9% | 12% | 8% | 16% | 14% | 8% | 7% | 15% | 21% | 9% | 11% | 14%
Cn1c(-c2ccc([S+](C)[O-])cc2)nc2c(Sc3ccc(F)cc3)ncnc21 (stereo not given) | 1% | 1% | 0% | 4% | 12% | 44% | 15% | 0% | 4% | 10% | 30% | 0% | 4% | 10%
Cn1cnc2c(-c3ccc(F)cc3)ncnc21 | 1% | 3% | 0% | 9% | 12% | 16% | 8% | 10% | 0% | 0% | 5% | 5% | 3% | 14%
Nc1ncnc2c1ncn2Cc1ccccc1 | 7% | 0% | 11% | 25% | 0% | 7% | 2% | 5% | 1% | 0% | 19% | 1% | 7% | 17%
Cn1c(-c2ccccc2)nc2c(Sc3ccccc3)ncnc21 | 4% | 0% | 0% | 12% | 1% | 44% | 13% | 1% | 3% | 42% | 5% | 0% | 0% | 12%
c1ccc(CSc2ncnc3[nH]cnc23)cc1 | 7% | 0% | 12% | 53% | 0% | 50% | 11% | 28% | 13% | 4% | 22% | 1% | 35% | 7%
Nc1ncnc2ncn(Cc3ccc(F)cc3)c12 | 8% | 7% | 5% | 28% | 8% | 8% | 14% | 6% | 7% | 0% | 0% | 4% | 0% | 25%
Cn1cnc2c(SCc3ccc(F)cc3)ncnc21 | 7% | 6% | 8% | 16% | 5% | 21% | 12% | 6% | 0% | 11% | 5% | 10% | 14% | 9%
Cn1c(-c2ccc(S(C)(=O)=O)cc2)nc2c(Sc3ccc(F)cc3)ncnc21 | 0% | 2% | 0% | 6% | 0% | 19% | 7% | 0% | 3% | 4% | 10% | 0% | 0% | 5%
